*1 amine or outer side, *2 acyl side, *3 side chain or, on linkers, in order; H or OH if unused. Where a SMILES comes first, the peptide text is derived from it. Bridges are numbered along the chain shown (N, C = ends). [ ]: non-standard residue; d: D form. The star is where a group is joined. Leu(3R-OH,Nα-propionyl) = CCC(=O)N[C@H](C(=O)*)[C@H](O)C(C)C; X1 = CC(C)[C@@H](O[*:3])[C@H](N[*:1])C(=O)[*:2]; NMeT = CN[C@H](C(=O)O)[C@@H](C)O; dPhLac = O=C(O)[C@H](O)Cc1ccccc1; NMeA = CN[C@@H](C)C(=O)O; NMeDha = C=C(NC)C(=O)O
Columns and labels:
[1] = system: cytosolic cAMP (NK1R, HEK293 cells); assay: FRET biosensor CytoEpac2, SP-induced cytosolic cAMP; type: cell-based, human; details: SP 1 nM
Method in brief: (§1)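 HEK293 cells expressed NK1R plus a genetically encoded FRET biosensor targeted to the cytosol, nucleus or plasma membrane (ERK, PKC or cAMP sensors). Ratiometric imaging followed time courses after SP, with the maximal signal set by a positive control. Responses were integrated as area under the curve.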

[2] = system: nuclear ERK activity (NK1R, HEK293 cells); assay: FRET biosensor NucEKAR, SP-induced nuclear ERK activity; type: cell-based, human; details: for SP stimulation of nuclear ERK: SP 1 nM, HEK293, NucEKAR
Method in brief: as §1

[3] = system: cytosolic ERK activity (NK1R, HEK293 cells); assay: FRET biosensor CytoEKAR, SP-induced cytosolic ERK activity; type: cell-based, human; details: SP 1 nM
Method in brief: as §1

[4] = system: contralateral paw withdrawal; details: mouse, in vivo
[5] = system: SP and CGRP release from dorsal spinal cord; assay: Capsaicin-stimulated neuropeptide release from segments of dorsal spinal cord; details: segments of mouse dorsal spinal cord, n = 6 experiments
[6] = system: plasma membrane PKC activity (NK1R, HEK293 cells); assay: FRET biosensor pmCKAR, plasma membrane PKC activity; type: cell-based, human; details: SP 1 nM
Method in brief: as §1

[7] = system: capsaicin-evoked mechanical allodynia; assay: Capsaicin-evoked mechanical allodynia in rat; type: in vivo; details: intrathecal
[8] = system: NK1R endocytosis in HEK293 cells; assay: BRET assay of SP-induced NK1R endocytosis; type: cell-based, human; details: SP 1 or 10 nM
Method in brief: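 NK1R C-terminally fused to RLUC8 was co-expressed in HEK293 cells with Venus-tagged KRAS (plasma membrane marker) or RAB5A (early endosome marker). Receptor proximity to each compartment was tracked as SP-induced BRET over time. Observations were in triplicate, n ≥ 3 experiments.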

motor behavior = details: mouse, in vivo
[9] = system: HEK293 / HEK-NK1R-GFP cells; assay: Uptake and trafficking of tripartite probes; type: cell-based, human; details: effect of dynamin inhibitor
Method in brief: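 HEK293 or HEK-NK1R–GFP cells were incubated with Cy5-labelled cholestanol-conjugated probes, either continuously for 4 hours or as a 30 or 60 min pulse, washed and recovered 4 hours. NK1R-GFP cells received SP to drive receptor endocytosis. Localization to plasma membrane and RAB5A-RFP– or NK1R-GFP–positive endosomes was imaged, with or without dynamin inhibitor.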

lamina I/IIo neurons = assay: EPSC induced by primary afferent stimulation; type: cell-based; details: n = 11 neurons
[10] = system: cytosolic PKC activity (NK1R, HEK293 cells); assay: FRET biosensor CytoCKAR, SP-induced cytosolic PKC activity; type: cell-based, human; details: SP 1 nM
Method in brief: as §1

[11] = system: NK1R-IR endocytosis in spinal neurons; assay: SP-induced NK1R-IR endocytosis in spinal cord slices; type: cell-based; details: rat spinal cord slices, SP 1 μM 5 min
[12] = system: plasma membrane cAMP (NK1R, HEK293 cells); assay: FRET biosensor pmEpac2, SP-induced plasma membrane cAMP; type: cell-based, human; details: SP 1 nM
Method in brief: as §1

[13] = system: formalin nocifensive response; assay: Nocifensive behavior after intraplantar formalin; type: in vivo, mouse; details: mice, intrathecal endocytosis inhibitors
[14] = system: NK1R-positive neurons in lamina I of the dorsal horn; assay: Cell-attached patch clamp recordings of SP-induced firing in spinal cord slices; type: cell-based, rat; details: for reduction of number of SP-stimulated action potentials: compared to controls; for inhibition of SP-induced firing time of lamina I neurons: slices preincubated with inhibitor, versus vehicle control
Method in brief: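 Cell-attached patch clamp recordings were made from second-order lamina I neurons in rat spinal cord slices. SP was applied at 1 μM for 2 min, then washed out. Slices were exposed to test compound for 60 min, washed, and challenged with SP 60 min later. Firing rate was taken as events per 2 min normalized to the 2-min rate, and duration as time to the last action potential. Six to 7 neurons per group.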

[15] = system: pERK in lamina I/II dorsal horn neurons; assay: Capsaicin-stimulated ERK phosphorylation in dorsal horn neurons in vivo; details: rat, intrathecal inhibitor, intraplantar capsaicin
HEK-NK1R cells = assay: Endocytosis of fluorescent Alexa Fluor 568–SP; type: cell-based, human
PKCα = details: cited from earlier work
NK1R (HEK-NK1R cells) = NK1R (HEK-NK1R cells) (Homo sapiens, UniProt P25103); assay: SP-stimulated Ca2+ signaling; type: cell-based; details: 10 nM antagonist
[16] = system: capsaicin-induced mechanical allodynia; type: in vivo, mouse; details: mice, intrathecal injection 3 hours before intraplantar capsaicin
[17] = system: CFA-induced mechanical hyperalgesia; assay: CFA-induced mechanical hyperalgesia, von Frey; type: in vivo, mouse; details: mice, intrathecal 36 hours after intraplantar CFA
Method in brief: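 Mice received intraplantar CFA; 36 hours later test compound was given intrathecally. Mechanical hyperalgesia was read as von Frey filament withdrawal responses of the CFA-injected paw over the following hours. Groups were compared to control by ANOVA with Dunnett's test.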

[18] = system: NK1R-IR in lamina I neurons; assay: NK1R endocytosis in spinal neurons in vivo after intraplantar capsaicin; details: rat, intraplantar capsaicin alone (vehicle-treated control 80.7 ± 1.6), 10 min
[19] = Degradation by membranes prepared from spinal cord; type: in vitro ADME, mouse
[20] = rat spinal cord slices, SP 1 μM 2 min

Sequence of NK1R (HEK-NK1R cells) (P25103 whole entry, species assumed): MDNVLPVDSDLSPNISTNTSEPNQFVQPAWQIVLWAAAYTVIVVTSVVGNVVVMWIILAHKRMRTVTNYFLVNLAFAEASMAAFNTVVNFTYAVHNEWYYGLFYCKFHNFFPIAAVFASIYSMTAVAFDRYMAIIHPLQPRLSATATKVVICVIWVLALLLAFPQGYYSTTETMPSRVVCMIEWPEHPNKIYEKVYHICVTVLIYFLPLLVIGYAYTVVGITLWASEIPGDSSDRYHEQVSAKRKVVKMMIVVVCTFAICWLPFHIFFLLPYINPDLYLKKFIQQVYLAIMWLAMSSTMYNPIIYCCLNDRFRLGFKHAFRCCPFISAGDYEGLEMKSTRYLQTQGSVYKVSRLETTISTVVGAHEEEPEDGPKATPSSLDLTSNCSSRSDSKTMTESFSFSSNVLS

Molecule: O=C(N/N=C/c1cc(O)c(O)cc1O)c1cc2ccccc2cc1O [Dy4, Dyngo-4a]
- SP stimulation of cytosolic cAMP [1]: abolished
- SP stimulation of nuclear ERK [2]: abolished
- SP activation of cytosolic ERK [3]: did not affect
- withdrawal responses of the contralateral paw [4]: did not affect
- capsaicin-stimulated release of SP or CGRP [5]: did not affect
- plasma membrane PKC activity [6]: amplified plasma membrane PKC activity
- capsaicin-evoked mechanical allodynia in rat [7]: inhibited capsaicin-evoked mechanical allodynia
- SP-induced NK1R endocytosis [8]: inhibited NK1R endocytosis
- rotarod latency (motor behavior): did not affect
- uptake of Chol-conjugated tripartite probes [9]: inhibited uptake
- generation of excitatory postsynaptic currents (EPSCs) (lamina I/IIo neurons): did not affect
- SP stimulation of cytosolic PKC [10]: abolished
- SP-stimulated NK1R-IR endocytosis in spinal neurons [11]: inhibited NK1R endocytosis
- SP activation of plasma membrane cAMP [12]: did not affect
- nocifensive response to intraplantar formalin [13]: blunted both the early (noninflammatory) and late (inflammatory) phases
- initial onset of SP-induced firing [14, 20]: did not affect the initial onset
- sustained SP-induced firing (firing rate and firing time) [14, 20]: prevented the sustained response
- SP-induced firing rate (events per 2 min, normalized to rate at 2 min) ([14]; rat spinal cord slices, SP 1 μM 2 min, endocytosis inhibitor): 342.1 ± 120.7 events per 2 min
- capsaicin-stimulated ERK activation in spinal neurons [15]: prevented capsaicin-stimulated ERK activation
- endocytosis of fluorescent Alexa Fluor 568–SP (HEK-NK1R cells): inhibited endocytosis

Molecule: O=C(O)CN(CCOCCOCCN(CC(=O)O)CC(=O)O)CC(=O)O [EGTA]
- SP stimulation of cytosolic cAMP [1]: prevented SP generation of cytosolic cAMP
- SP stimulation of cytosolic PKC [10]: prevented activation of cytosolic PKC

Molecule: CN(C)CCCn1cc(C2=C(c3c[nH]c4ccccc34)C(=O)NC2=O)c2ccccc21 [GF109203X]
- SP stimulation of cytosolic cAMP [1]: prevented SP generation of cytosolic cAMP
- reduction of number of SP-stimulated action potentials [14]: 61 ± 15%
- inhibition of SP-induced firing time of lamina I neurons [14]: 56.8 ± 8.2%
- inhibiting PKCα (PKCα): 4 % control

Molecule: FC(F)(F)c1cc(CO[C@H]2CCCN[C@H]2c2ccccc2)cc(C(F)(F)F)c1 [L-733,060]
- % inhibition against 1 nM SP, Ca2+ signaling (NK1R (HEK-NK1R cells)): 40.8 ± 8.9%
- capsaicin-evoked mechanical allodynia [16]: antinociceptive only at 1 hour

Molecule: O=C1NC(=NS(=O)(=O)c2cccc3ccccc23)S/C1=C\c1ccc(Br)cc1 [PS2, Pitstop-2]
- SP stimulation of cytosolic cAMP [1]: abolished
- SP stimulation of nuclear ERK [2]: abolished
- SP activation of cytosolic ERK [3]: did not affect
- withdrawal responses of the contralateral paw [4]: did not affect
- capsaicin-stimulated release of SP or CGRP [5]: did not affect
- plasma membrane PKC activity [6]: amplified plasma membrane PKC activity
- SP-induced NK1R endocytosis [8]: inhibited NK1R endocytosis
- rotarod latency (motor behavior): did not affect
- SP stimulation of cytosolic PKC [10]: abolished
- SP activation of plasma membrane cAMP [12]: did not affect
- nocifensive response to intraplantar formalin [13]: blunted both the early (noninflammatory) and late (inflammatory) phases
- capsaicin-stimulated ERK activation in spinal neurons [15]: prevented capsaicin-stimulated ERK activation
- endocytosis of fluorescent Alexa Fluor 568–SP (HEK-NK1R cells): inhibited endocytosis

Molecule: CC(C)Oc1cccc(CC(=O)N2CCC[C@@](CC[N+]34CCC(c5ccccc5)(CC3)CC4)(c3ccc(Cl)c(Cl)c3)C2)c1.[Cl-] [SR140,333]
- SP-induced nuclear ERK (endosomal NK1R) 4 hours after pulse ([2]; pulse-incubated 30 min, washed, SP 4 hours later): unable to effectively inhibit persistent NK1R signaling in endosomes
- CFA mechanical hyperalgesia [17]: minor

Molecule: N#CC(=C(/N)Sc1ccccc1N)/C(C#N)=C(/N)Sc1ccccc1N [U0126]
- reduction of number of SP-stimulated action potentials [14]: 84 ± 5%
- inhibition of SP-induced firing time of lamina I neurons [14]: 67.5 ± 8.3%

Molecule: COc1ccc2c(c1)CC[C@@H]1[C@@H]2CC[C@]2(C)[C@@H](NCCCCCCN3C(=O)C=CC3=O)CC[C@@H]12 [U73122]
- SP stimulation of cytosolic PKC [10]: prevented activation of cytosolic PKC

Molecule: C=C1C(=O)N[C@@H](C)C(=O)N(C)[C@@H](C)C(=O)N[C@@H]([C@H](OC(=O)[C@@H](NC(=O)CC)[C@H](O)C(C)C)C(C)C)C(=O)N(C)[C@@H]([C@@H](C)OC)C(=O)O[C@H](C(C)C)[C@H](NC(C)=O)C(=O)O[C@H](Cc2ccccc2)C(=O)N1C [UBO-QIC] (Ac-[X1][dPhLac][NMeDha]A[NMeA][X1](Leu(3R-OH,Nα-propionyl))[NMeT](Me); ester 1-C)
- SP stimulation of cytosolic cAMP [1]: prevented SP generation of cytosolic cAMP
- SP stimulation of nuclear ERK [2]: prevented SP activation of nuclear ERK
- SP-induced NK1R endocytosis [8]: did not affect NK1R endocytosis
- SP stimulation of cytosolic PKC [10]: prevented activation of cytosolic PKC

Molecule: COc1cc(CNC(=O)CCCC/C=C/C(C)C)ccc1O [capsaicin]
- % NK1R-IR within 0.5 μm of plasma membrane [18]: 42.1 ± 5.6%

Molecule: substance P [SP]
- degradation by spinal cord membranes [19]: rapidly degraded

Source: publication PMC6034632 (Science translational medicine, 2017)
